A short description of assay [1]: inhibitors of TNFa-induced NFkB p65 translocation, primary screen, imaging, HUVEC, MLSMR starter and 10KST1 sets (AID 438;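 active = inhibition above 20% together with a positive visual image hit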;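 also: compound added about 3h40 before a 20 min TNFalpha stimulation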;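 as to inhibition: signal is the nuclear over cytoplasmic p65 intensity ratio per well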). The conditions noted are these: HUVEC TNFa-induced p65 nuclear translocation; cell count: measured here: nuclei count (cytotoxicity indicator), at 2.08 µM; inhibition: at 2 µM, stronger effect = higher value, 0% TNFa-plus-vehicle, 100% no-TNFa wells.
Assay [2] in a line: inhibitors of E-selectin induction by TNFa, primary screen, imaging, HUVEC, immunofluorescence, MLSMR starter and 10KST1 sets (AID 487;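 active = visually confirmed hit in the image check and inhibition above 20%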;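 as to inhibition: signal is fraction of cell area covered by stained E-selectin grains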;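 as to nuclei count: 100% = median nuclei count of all wells on the same plate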). The conditions noted are these: HUVEC TNFalpha-induced E-selectin immunofluorescence imaging, at 2 µM; inhibition: stronger effect = higher value; nuclei count: measured here: cell number, toxicity.
Assay [3] is described as follows: DUSP6 inhibitors restoring Erk phosphorylation by chemical complementation, primary imaging in DUSP6-transfected HeLa (AID 609).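 As to inhibition: phospho-Erk level distribution per well compared with pooled transfected vehicle control wells.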 The conditions noted are these: HeLa MKP-3 transfected, phospho-Erk imaging KS statistic, at 10 µM, cells stimulated with TPA for 15 min.
For assay [4], the target named is Dual specificity protein phosphatase 6 (Homo sapiens) (UniProt Q16828). The assay is described as above. The conditions noted are these: HeLa MKP-3 transfected, phospho-Erk imaging KS statistic; at 10 µM; stronger effect = higher value; cells stimulated with TPA for 15 min.
For assay [5], the target named is Voltage-gated potassium channel subunit beta-2 (Rattus norvegicus) (UniProt P62483). Description: KvBeta enzyme negative modulators, primary screen, biochemical, NADPH fluorescence (AID 622;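 active = fluorescence slope higher than the sample average by over 3 SD, cut at about -0.22 in these data, passing the limit was not always enough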;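 also: slope of raw intensity against log time taken from 70 to 1610 s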). The conditions noted are these: recombinant KvBeta, 4-cyanobenzaldehyde reduction, at 10 µM, stronger effect = higher value.
For assay [6] the target is unchanged. Description: KvBeta positive modulators, primary screen, biochemical, NADPH fluorescence (AID 623;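 active = NADPH fluorescence slope more negative than the mean of all samples by about 3 SD, 99.7% confidence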;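 also: fluorescence intensity change per second fitted from 20 to 320 s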). The conditions noted are these: Recombinant KvBeta, NADPH fluorescence decrease slope, 10 min; at 10 µM; stronger effect = lower value.
Assay [7] has as its target Muscarinic acetylcholine receptor M4 (Homo sapiens) (UniProt P08173). Description: compounds altering M4/GIRK thallium flux, either direction, primary screen, M4 allosteric agonist project, cell-based, HEK293 M4/GIRK, BTC-AM (AID 625;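 active = fluorescence slope after compound addition differing from the mean of all tested samples at 99.7% confidence, mostly higher but some lower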;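 also: thallium influx through GIRK channels coupled to M4 in HEK293 cells with BTC-AM dye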). The conditions noted are these: at 10 µM, actives lie on both sides. In short, it runs like this:
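System: HEK293 cells with M4 receptor and GIRK channels | Incubation: Cells overnight at 37 °C, BTC-AM loading 1 h, reads 2 min total | Technique: Kinetic BTC-AM fluorescence sampled at 1 Hz, 10 s pre-addition baseline | Measure: Post-addition slope, 15–24 s, of baseline-normalized fluorescence | Control set: Carbachol positive, DMSO negative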

Assay [8] in a line: inhibitors of larval lipid processing in zebrafish, primary screen, whole organism, PED6 fluorescence, gall bladder and intestine (AID 686;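 active = a full or partial loss of lipid-probe fluorescence in the fish gall bladder, intestine or both, judged by eye; inactive = no fluorescence loss, or compound toxic to the fish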;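 also: larvae 5 to 7 days old with five fish per well; signal comes from phospholipase A2 cleavage of quenched PED6 carried via bile; overnight exposure to compound and PED6 before scoring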). The conditions noted are these: Zebrafish larvae PED6 lipid processing, fluorescence scoring; screened at 20 µM (by protocol). In short, it runs like this: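 Test system – live zebrafish larvae aged 5-7 days, whole organism · Buffer or medium – E3 fish medium · Reagent – quenched phospholipase substrate PED6, 100 nM final, ingested by larvae · Doses – 20 µM single dose · Incubation – overnight compound and PED6 incubation · Technique – visual fluorescence microscopy scoring of gall bladder, gut · Read-out basis – visual per-well fluorescence inhibition score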

Assay [9] is described as follows: inhibitors of Chlamydomonas gravitaxis, primary screen, whole organism, Chlamydomonas reinhardtii, WT vs cilia-less mutant, absorbance, 96-well (AID 463189;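 active = inhibition at or above 50% relative to wild type and mutant plate controls; inactive = inhibition below 50%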;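 also: 0% = wild type cc124 cells in DMSO and 100% = ciliumless bld1 mutant cells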). The conditions noted are these: OD600 absorbance, 2 days, at 10 µM, stronger effect = higher value.
The mark [10] stands for this setting: measured here: cell density z-score.
The mark [11] stands for this setting: measured here: nuclear c-Myc green intensity z-score.
Where [12] appears, read: measured here: nuclear pErk red intensity z-score, stronger effect = higher value.

Activity calls are given as the source filed them.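 The calls were made as follows, unless noted: active = compounds giving at least 50% inhibition in the cell-based MKP-3 phosphatase rescue imaging test; inactive = the rest.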

Sequence of Muscarinic acetylcholine receptor M4 (Homo sapiens) (P08173 whole entry, looked up): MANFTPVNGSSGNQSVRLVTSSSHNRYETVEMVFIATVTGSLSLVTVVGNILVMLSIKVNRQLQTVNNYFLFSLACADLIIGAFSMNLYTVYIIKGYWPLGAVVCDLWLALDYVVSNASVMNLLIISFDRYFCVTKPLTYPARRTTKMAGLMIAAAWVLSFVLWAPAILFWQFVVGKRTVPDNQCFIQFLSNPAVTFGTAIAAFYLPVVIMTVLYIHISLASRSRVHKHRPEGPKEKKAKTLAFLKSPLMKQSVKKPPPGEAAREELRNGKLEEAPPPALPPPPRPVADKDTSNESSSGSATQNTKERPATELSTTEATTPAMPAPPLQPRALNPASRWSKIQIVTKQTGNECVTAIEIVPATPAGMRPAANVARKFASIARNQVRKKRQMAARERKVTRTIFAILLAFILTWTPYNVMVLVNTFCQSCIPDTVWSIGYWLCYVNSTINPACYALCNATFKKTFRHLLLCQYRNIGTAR
Sequence of Voltage-gated potassium channel subunit beta-2 (Rattus norvegicus) (P62483 whole entry, looked up): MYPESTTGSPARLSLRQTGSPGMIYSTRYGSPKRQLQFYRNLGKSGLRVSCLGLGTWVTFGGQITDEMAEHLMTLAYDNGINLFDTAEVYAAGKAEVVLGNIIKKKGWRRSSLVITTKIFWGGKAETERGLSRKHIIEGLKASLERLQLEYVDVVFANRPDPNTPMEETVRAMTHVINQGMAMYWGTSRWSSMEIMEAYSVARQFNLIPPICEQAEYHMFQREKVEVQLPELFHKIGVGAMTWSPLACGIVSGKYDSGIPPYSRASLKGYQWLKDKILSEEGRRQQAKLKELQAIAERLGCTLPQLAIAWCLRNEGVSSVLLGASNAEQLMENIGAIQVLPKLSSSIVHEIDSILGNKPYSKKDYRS
Sequence of Dual specificity protein phosphatase 6 (Homo sapiens) (Q16828 whole entry, looked up): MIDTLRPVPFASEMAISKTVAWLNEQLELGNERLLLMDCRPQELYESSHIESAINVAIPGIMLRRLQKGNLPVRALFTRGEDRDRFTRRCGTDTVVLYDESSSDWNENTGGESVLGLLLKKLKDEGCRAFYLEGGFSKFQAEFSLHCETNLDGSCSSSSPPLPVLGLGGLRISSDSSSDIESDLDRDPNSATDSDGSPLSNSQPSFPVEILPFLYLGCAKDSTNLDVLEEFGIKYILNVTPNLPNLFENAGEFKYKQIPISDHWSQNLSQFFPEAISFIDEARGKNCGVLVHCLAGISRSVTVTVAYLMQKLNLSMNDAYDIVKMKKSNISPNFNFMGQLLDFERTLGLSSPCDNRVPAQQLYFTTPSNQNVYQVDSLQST

For the compound `CCN(CC)CCNc1ncnc2c1[nH]c1ccc(OC)cc12`, the cell count in [1] is 595. Moreover, the inhibition in assay [1] is -7.6% (inactive); in assay [2] it was -67.9% (inactive); in assay [4], 3.42% (inactive); in assay [9] it was 6% (inactive). For the same compound, the nuclei count in assay [2] turned out to be 150%. In addition, the z-score in [3] (setting [10]) is 1.23; in assay [3] (setting [11]) it was -0.0798; in [3] (setting [12]) it was -1.12. Further, the fluorescence slope in assay [5] is -0.236 (inactive); in [7], 0.00672 (inactive). For the same compound, the NADPH fluorescence slope in assay [6] is 1.1e-06 (inactive). In addition, the outcome in [8] was inactive.

As for `CCOC(=O)c1[nH]c2ccc(C)cc2c1N`, the cell count in [1] came to 678. Further, the inhibition was -29.2% (inactive) in assay [1], -53.9% (inactive) in assay [2], -5.95% (inactive) in [4] and -1.56% (inactive) in [9]. The compound also came in with a nuclei count in assay [2] of 207%. For the same compound, the figures for the z-score in assay [3] (setting [10]), in assay [3] (setting [11]) and in [3] (setting [12]) were -1.62, 0.0814 and 1.41, respectively. Moreover, the fluorescence slope is -0.46 (inactive) in [5] and 0.00561 (inactive) in assay [7]. Besides, the NADPH fluorescence slope in assay [6] was -4.7e-05 (inactive). In addition, in [8], the compound was classed as inactive.

Turning to `Cc1[nH]nc(-c2ccc(O)cc2O)c1Oc1ccccc1`, in assay [1], the cell count stood at 565. The inhibition was -2.3% (inactive) in assay [1], -110% (inactive) in assay [2], 15.9% (inactive) in assay [4] and 9.24% (inactive) in assay [9]. In assay [2], this compound showed a nuclei count of 175%. In addition, the z-score in assay [3] (setting [10]) is 1.43; in [3] (setting [11]), -0.0429; in assay [3] (setting [12]), -0.868. The fluorescence slope in assay [5] is -0.433 (inactive); in assay [7], 0.00505 (inactive). In assay [6], the NADPH fluorescence slope was -7e-05 (inactive). Also, the outcome in assay [8] was inactive.

`CC1CCN(c2ncnc3c2cnn3Cc2ccc(Cl)cc2)CC1`: in [1], the cell count amounted to 549. Besides, the inhibition in [1] was -8.1% (inactive); in [2], 2.1% (inactive); in assay [4], 13.9% (inactive); in [9], 4.22% (inactive). The compound further had a nuclei count in [2] of 135%. Moreover, the figures for the z-score in [3] (setting [10]), in assay [3] (setting [11]) and in assay [3] (setting [12]) were -0.011, 0.63 and 0.724, respectively. Moreover, the fluorescence slope in assay [5] is -0.348 (inactive); in [7] it was 0.00585 (inactive). Also, in assay [6], the NADPH fluorescence slope is -1.7e-05 (inactive). Further, the result in [8] was inactive.

As to `CC1(C)Cc2ccccc2-c2c1c(=O)n(-c1ccccc1)c1nnnn21`, the cell count in assay [1] amounted to 624. The inhibition in assay [1] was 8.6% (inactive); in [2], -45% (inactive); in assay [4], 4.72% (inactive); in assay [9], 13.9% (inactive). The compound further had a nuclei count in [2] of 92.5%. Besides, the z-score in [3] (setting [10]) was 0.648; in assay [3] (setting [11]), -0.29; in assay [3] (setting [12]) it was -0.398. Moreover, the fluorescence slope in assay [5] is -0.51 (inactive); in assay [7] it was 0.00444 (inactive). Also, the NADPH fluorescence slope in assay [6] is -1.7e-05 (inactive). Further, in [8], the call was inactive.

As for `CCOC(=O)C1=C(N)n2c(s/c(=C\c3cccnc3)c2=O)=C(C(=O)OC)C1c1cccnc1` (centres undefined), in assay [1], the cell count is 326. The inhibition in [1] was -14.1% (inactive); in assay [2], -129% (inactive); in assay [4], -2.59% (inactive); in assay [9] it was -3.27% (inactive). For the same compound, the nuclei count in assay [2] was determined as 110%. Besides, the z-score in [3] (setting [10]) is -0.584; in [3] (setting [11]) it was 1.82; in [3] (setting [12]), -0.0878. In addition, the fluorescence slope in assay [5] was -0.501 (inactive); in assay [7] it was 0.00354 (inactive). The NADPH fluorescence slope in assay [6] was 1.7e-05 (inactive). For the same compound, the compound was classed as inactive in assay [8].

As to `CCCCc1nc(N2CCOCC2)c(C#N)c2c1CCCC2`, in [1], the cell count was determined as 559. In addition, the inhibition was -11.7% (inactive) in assay [1], -89.9% (inactive) in assay [2], -15.1% (inactive) in assay [4] and 11.9% (inactive) in [9]. In assay [2], this compound came in with a nuclei count of 141%. The z-score in [3] (setting [10]) worked out at 0.356; in assay [3] (setting [11]), 0.825; in [3] (setting [12]) it was 0.364. The figures for the fluorescence slope in [5] and in [7] were -0.449 (inactive) and 0.00395 (inactive), respectively. Further, the NADPH fluorescence slope in assay [6] was -0.000117 (inactive). In addition, in [8], the call was inactive.

As to `CCc1cc(=O)oc2cc(C)c(CN3CCCCC3)c(O)c12`, in [1], the cell count was determined as 612. Further, the inhibition in assay [1] was -9.1% (inactive); in [2], 31% (inactive); in assay [4], -8.95% (inactive); in [9] it was 4.62% (inactive). Besides, the nuclei count in [2] was found to be 182%. Moreover, the z-score in [3] (setting [10]) was -0.916; in assay [3] (setting [11]) it was -0.125; in assay [3] (setting [12]) it was 1.01. Besides, the fluorescence slope was -0.464 (inactive) in assay [5] and 0.00459 (inactive) in [7]. Moreover, in assay [6], the NADPH fluorescence slope is -6.3e-05 (inactive). Further, the compound was classed as inactive in assay [8].

As for `CCCSc1nc(N2CCOCC2)c2c(c1C#N)CCCC2`, the cell count in assay [1] was found to be 569. Moreover, the inhibition in assay [1] is -12.9% (inactive); in assay [2], -93.9% (inactive); in assay [4], 10.9% (inactive); in [9], 5.19% (inactive). Moreover, in assay [2], the nuclei count worked out at 147%. The z-score is 0.303 in assay [3] (setting [10]), 0.327 in [3] (setting [11]) and 2.25 in assay [3] (setting [12]). For the same compound, the fluorescence slope in [5] is -0.467 (inactive); in assay [7], 0.00772 (inactive). The NADPH fluorescence slope in [6] is -0.000102 (inactive). Besides, the compound was classed as inactive in assay [8].

As to `COC(=O)CSc1nc2c(c(=O)n(C)c(=O)n2C)n1CCC(C)C`, the cell count in [1] stood at 599. In addition, the inhibition is -7% (inactive) in assay [1], -120% (inactive) in assay [2], 3.42% (inactive) in assay [4] and -12.3% (inactive) in [9]. For the same compound, in assay [2], the nuclei count came out at 130%. The z-score in assay [3] (setting [10]) is -2.77; in assay [3] (setting [11]), 3.03; in [3] (setting [12]), -2.44. Besides, the fluorescence slope is -0.394 (inactive) in [5] and 0.00549 (inactive) in [7]. In assay [6], the NADPH fluorescence slope is 6.8e-06 (inactive). Further, the outcome in assay [8] was inactive.

In the case of `Cc1sc(-n2c(C)ccc2C)c(C#N)c1C`, in assay [1], the cell count worked out at 411. For the same compound, the inhibition is -2% (inactive) in assay [1], -11.7% (inactive) in [2], 7.73% (inactive) in [4] and -3.1% (inactive) in assay [9]. Besides, the nuclei count in assay [2] came to 144%. Besides, the z-score in assay [3] (setting [10]) is -1.09; in [3] (setting [11]), -0.0847; in assay [3] (setting [12]), 1.07. The fluorescence slope in [5] was -0.505 (inactive); in assay [7], 0.00469 (inactive). Besides, the NADPH fluorescence slope in assay [6] is -9.6e-05 (inactive). Besides, the compound was classed as inactive in assay [8].

Regarding `CCOc1ccc(N2C(=O)CC(N)C2=O)cc1` (centres undefined), the cell count in [1] amounted to 726. Further, the inhibition in assay [1] is 11.3% (inactive); in assay [2], 33.5% (inactive); in assay [4], -13.3% (inactive); in [9] it was 19.4% (inactive). For the same compound, the nuclei count in assay [2] stood at 123%. In addition, the figures for the z-score in [3] (setting [10]), in assay [3] (setting [11]) and in assay [3] (setting [12]) were -0.139, 1.28 and 0.161, respectively. The fluorescence slope is -0.462 (inactive) in assay [5] and 0.00592 (inactive) in assay [7]. For the same compound, the NADPH fluorescence slope in assay [6] is -5.8e-05 (inactive). The compound was classed as inactive in [8].

Regarding `Cc1cc(NC(CC(C)C)C(=O)O)nc(Cc2ccccc2)n1` (centres undefined), in assay [1], the cell count is 372. The inhibition in [1] was -2.8% (inactive); in [2], -117% (inactive); in assay [4] it was 5.42% (inactive); in [9] it was 0.592% (inactive). In assay [2], the nuclei count is 188%. Besides, the z-score is -0.0865 in [3] (setting [10]), -1.02 in [3] (setting [11]) and 0.665 in assay [3] (setting [12]). Moreover, the results for the fluorescence slope in assay [5] and in assay [7] were -0.47 (inactive) and 0.00469 (inactive), respectively. Further, the NADPH fluorescence slope in [6] is -0.000155 (inactive). In addition, the compound was classed as inactive in [8].

These data come from PubChem BioAssay.
